Data as given in ChEMBL document CHEMBL1165899, “Synthesis and antitumor evaluation of novel cyclic arylsulfonylureas: ADME-T and pharmacophore prediction” (2010).

Key:
Type in all cases: functional
HOP-92 = assay: Growth inhibition of human HOP92 cells at 10 uM after 48 hrs by sulforhodamine B assay relative to control; conditions: HOP-92, 48 h, read-out: GI
PC-3 = assay: Growth inhibition of human PC3 cells at 10 uM after 48 hrs by sulforhodamine B assay relative to control; conditions: PC-3, 48 h, read-out: GI
UO-31 = assay: Growth inhibition of human UO31 cells at 10 uM after 48 hrs by sulforhodamine B assay relative to control; conditions: UO-31, 48 h, read-out: GI
In short: (§1)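 NCI 60-cell-line single-dose screen at 10 µM. Cells were plated at 5000–40,000 cells/well according to doubling time, in medium with 2 mM L-glutamine, and held 24 h at 37 °C, 5% CO₂, 100% humidity before drug. Time-zero plates were TCA-fixed. Exposure was 48 h, then TCA fixation and sulforhodamine B staining for 10 min, acetic acid washes, 10 mM trizma solubilization and A515. % inhibition = 100 − % activity, where 100% is the DMSO-solvent control.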

SNB-19 = assay: Growth inhibition of human SNB19 cells at 10 uM after 48 hrs by sulforhodamine B assay relative to control; conditions: SNB-19, 48 h, read-out: GI
OVCAR-3 = assay: Growth inhibition of human OVCAR-3 cells at 10 uM after 48 hrs by sulforhodamine B assay relative to control; conditions: OVCAR-3, 48 h, read-out: GI
HT-29 = assay: Growth inhibition of human HT-29 cells at 10 uM after 48 hrs by sulforhodamine B assay relative to control; conditions: HT-29, 48 h, read-out: GI
OVCAR-5 = assay: Growth inhibition of human OVCAR5 cells at 10 uM after 48 hrs by sulforhodamine B assay relative to control; conditions: OVCAR-5, 48 h, read-out: GI
NCI-H226 = assay: Growth inhibition of human NCI-H226 cells at 10 uM after 48 hrs by sulforhodamine B assay relative to control; conditions: NCI-H226, 48 h, read-out: GI
SW-620 = assay: Growth inhibition of human SW620 cells at 10 uM after 48 hrs by sulforhodamine B assay relative to control; conditions: SW-620, 48 h, read-out: GI; in short: as §1
SK-MEL-5 = assay: Growth inhibition of human SK-MEL-5 cells at 10 uM after 48 hrs by sulforhodamine B assay relative to control; conditions: SK-MEL-5, 48 h, read-out: GI
CAKI-1 = assay: Growth inhibition of human Caki1 cells at 10 uM after 48 hrs by sulforhodamine B assay relative to control; conditions: CAKI-1, 48 h, read-out: GI
DU-145 = assay: Growth inhibition of human DU145 cells at 10 uM after 48 hrs by sulforhodamine B assay relative to control; conditions: DU-145, 48 h, read-out: GI
HCT-15 = assay: Growth inhibition of human HCT15 cells at 10 uM after 48 hrs by sulforhodamine B assay relative to control; conditions: HCT-15, 48 h, read-out: GI
CCRF-CEM = assay: Growth inhibition of human CCRF-CEM cells at 10 uM after 48 hrs by sulforhodamine B assay relative to control; conditions: read-out: GI
SN12C = assay: Growth inhibition of human SN12C cells at 10 uM after 48 hrs by sulforhodamine B assay relative to control; conditions: read-out: GI
[1] = Growth inhibition of human Hs 578T cells at 10 uM after 48 hrs by sulforhodamine B assay relative to control; conditions: read-out: GI
SF-539 = assay: Growth inhibition of human SF539 cells at 10 uM after 48 hrs by sulforhodamine B assay relative to control; conditions: SF-539, 48 h, read-out: GI
NCI/ADR-RES = assay: Growth inhibition of human NCI/ADR-RES cells at 10 uM after 48 hrs by sulforhodamine B assay relative to control; conditions: read-out: GI
LOX IMVI = assay: Growth inhibition of human LOXIMVI cells at 10 uM after 48 hrs by sulforhodamine B assay relative to control; conditions: read-out: GI
MDA-MB-435 = assay: Growth inhibition of human MDA-MB-435 cells at 10 uM after 48 hrs by sulforhodamine B assay relative to control; conditions: MDA-MB-435, 48 h, read-out: GI
NCI-H23 = assay: Growth inhibition of human NCI-H23 cells at 10 uM after 48 hrs by sulforhodamine B assay relative to control; conditions: NCI-H23, 48 h, read-out: GI
OVCAR-8 = assay: Growth inhibition of human OVCAR8 cells at 10 uM after 48 hrs by sulforhodamine B assay relative to control; conditions: OVCAR-8, 48 h, read-out: GI
MOLT-4 = assay: Growth inhibition of human MOLT4 cells at 10 uM after 48 hrs by sulforhodamine B assay relative to control; conditions: MOLT-4, 48 h, read-out: GI
TK-10 = assay: Growth inhibition of human TK10 cells at 10 uM after 48 hrs by sulforhodamine B assay relative to control; conditions: TK-10, 48 h, read-out: GI; in short: as §1
COLO 205 = assay: Growth inhibition of human COLO205 cells at 10 uM after 48 hrs by sulforhodamine B assay relative to control; conditions: COLO 205, 48 h, read-out: GI

## CN(C)c1ccc(/C=C2\NC(=O)N(S(=O)(=O)c3ccc(Cl)cc3)C2=O)cc1
HOP-92
  inhibition of growth at 10 µM: 11.2%
PC-3
  inhibition of growth at 10 µM: -6.65%
UO-31
  inhibition of growth at 10 µM: 5.5%
SNB-19
  inhibition of growth at 10 µM: -6.78%
OVCAR-3
  inhibition of growth at 10 µM: -13.9%
HT-29
  inhibition of growth at 10 µM: -2.64%
OVCAR-5
  inhibition of growth at 10 µM: -4.44%
NCI-H226
  inhibition of growth at 10 µM: -9.94%
SW-620
  inhibition of growth at 10 µM: -1.96%
SK-MEL-5
  inhibition of growth at 10 µM: -3.11%
CAKI-1
  inhibition of growth at 10 µM: -5.71%
DU-145
  inhibition of growth at 10 µM: -4.25%
HCT-15
  inhibition of growth at 10 µM: 1.55%
CCRF-CEM
  inhibition of growth at 10 µM: 2.95%
SN12C
  inhibition of growth at 10 µM: 0.04%
[1]
  inhibition of growth at 10 µM: 14.1%
SF-539
  inhibition of growth at 10 µM: -0.9%
NCI/ADR-RES
  inhibition of growth at 10 µM: -6.33%
LOX IMVI
  inhibition of growth at 10 µM: 6.44%
MDA-MB-435
  inhibition of growth at 10 µM: -4.89%
NCI-H23
  inhibition of growth at 10 µM: -1.8%
OVCAR-8
  inhibition of growth at 10 µM: -8.63%
MOLT-4
  inhibition of growth at 10 µM: 11.5%
TK-10
  inhibition of growth at 10 µM: -33.4%
COLO 205
  inhibition of growth at 10 µM: -14.7%
